Test results reported in publication PMC4306711 (The Journal of General Physiology, 2015).
Where two headings read alike, the source gives them in different places.

Legend:
WT rKv2.1 = assay: Two-electrode voltage-clamp of WT rKv2.1 in Xenopus oocytes; type: cell-based, rat; conditions: 1 µM toxin; 300-ms depolarization to 0 mV, holding −90 mV, tail −60 mV
[1] = tested on: rNav1.2a/Kv2.1 VSD IV paddle chimera; type: cell-based, rat
[2] = tested on: rNav1.2a/Kv2.1 VSD IV R1629A/L1630A paddle chimera; type: cell-based, rat; conditions: 100 nM AaHII; holding −10 mV, 300-ms step after −150 mV, tail −150 mV
[3] = tested on: isolated rNav1.2a VSD IV paddle motif; assay: SPR with immobilized rNav1.2a VSD IV paddle peptide; type: binding, rat; conditions: 50 fmol peptide, heterogeneous ligand model, n = 3
Method in brief: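 Biotinylated synthetic VSD IV paddle peptide (~50 fmol) captured on neutravidin amine-coupled to a CM5 chip. Run at 25°C in 50 mM phosphate, pH 7.2. Toxin at 15–2,000 nM injected at 20 µl/min after a steady baseline; control flow cell subtracted; regenerated with 1 M NaCl (15 s, 30 µl/min). Bulk signal excluded, then fitted to a two-site heterogeneous ligand model; n = 3, mean ± SD.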

[4] = tested on: isolated rNav1.2a VSD II paddle motif; assay: SPR with immobilized rNav1.2a VSD II paddle peptide; type: binding, rat; conditions: up to 20 µM toxin, 25°C
rNav1.2a = conditions: cited from earlier work
[5] = tested on: rNav1.2a/Kv2.1 VSD IV paddle chimera; conditions: electrophysiology; ref Bosmans et al., 2008; cited from earlier work
[6] = biological target: rNav1.2a/Kv2.1 VSD IV chimera R1629A; conditions: read-out: apparent KD, VSD IV chimera R1629A, ref Bosmans et al., 2008; cited from earlier work
[7] = biological target: rNav1.2a/Kv2.1 VSD IV chimera L1630A; conditions: read-out: apparent KD, VSD IV chimera L1630A, ref Bosmans et al., 2008; cited from earlier work
[8] = tested on: rNav1.2a/Kv2.1 VSD II paddle chimera; conditions: ref Bosmans et al., 2008; cited from earlier work
[9] = tested on: rNav1.2a/Kv2.1 VSD II paddle chimera; type: cell-based, rat
Kv1.1 = conditions: ref Crest et al., 1992; cited from earlier work
Kv1.3 = conditions: ref Crest et al., 1992; cited from earlier work
Nav channel = conditions: ref Crest et al., 1992; cited from earlier work
[10] = SPR, Biacore T200, 25°C, pH 7.2, 15–2,000 nM, mean ± SD

## AaHI: α-scorpion toxin from Androctonus australis Hector
WT rKv2.1
  effect on WT Kv2.1 K^+ current: insensitive
[1]; 100 nM toxin, 300-ms depolarization, holding −90 mV
  voltage-dependent K^+ current inhibition, VSD IV paddle chimera: robust voltage-dependent K^+ current inhibition
[1]; 100 nM toxin, Boltzmann fit, n = 3, holding −90 mV, tail −60 mV
  depolarizing shift in midpoint (V1/2), VSD IV paddle chimera: ~15 mV

## AaHII: α-scorpion toxin from Androctonus australis Hector
[1]; 100 nM AaHII
  inhibition of WT rNav1.2a/Kv2.1 VSD IV chimera compared with double mutant: influenced to a much lesser extent
[2]
  inhibition of R1629A/L1630A double mutant chimera: strongly inhibits the double mutant
[3]; [10]
  dissociation rate constant kd1: 0.000979 ± 0.00014 s⁻¹
  dissociation rate constant kd2: 0.0281 ± 0.0058 s⁻¹
  high affinity KD1 (kd1/ka1): 479 ± 241 nM
[3]; high affinity site
  RUmax1: 135
[3]; lower affinity site
  RUmax2: 23
[4]
  SPR effect on VSD II paddle motif at high toxin concentration: did not notice an effect
rNav1.2a; read-out: affinity for WT rNav1.2a, WT rNav1.2a, ref Wang et al., 2011
  Kd: ~5 nM
[5]
  binding to VSD IV paddle (rNav1.2a/Kv2.1 chimeras): shown to bind to the VSD IV paddle motif in rNav1.2a
[6]
  Kd: 235 ± 24 nM
[7]
  Kd: 205 ± 23 nM
[8]
  interaction with rNav1.2a/Kv2.1 VSD II paddle chimera: no interaction was observed

## CssIV: β-scorpion toxin from Centruroides suffusus suffusus
[1]; 1 µM toxin, n = 3, holding −90 mV, tail −60 mV
  influence on VSD IV chimera: does not influence the VSD IV chimera
[9]; 1 µM toxin, Boltzmann fit, n = 3, holding −90 mV, tail −60 mV
  depolarizing shift in V1/2, VSD II chimera: ~14 mV
[9]; 1 µM toxin, control 33 ± 2 mV, mean ± SEM, n = 3, holding −90 mV, tail −60 mV
  V1/2 in the presence of toxin, VSD II chimera: 47 ± 1 mV
[9]; Xenopus oocytes, ∼22°C
  concentration required to begin inhibiting the rNav1.2a/Kv2.1 VSD II paddle chimera: 1 µM

## kaliotoxin [KTX]
Kv1.1
  Kv1.1 pore block: blocks
Kv1.3
  Kv1.3 pore block: blocks
Nav channel
  influence on Nav channel function: does not influence Nav channel function

B1: TsVII: β-scorpion toxin from the Brazilian scorpion Tityus serrulatus (protein, UniProt P15226 21-81, looked up)
Beta-mammal/insect toxin Ts1: KEGYLMDHEGCKLSCFIRPSGYCGRECGIKKGSSGYCAWPACYCYGLPNWVKVWDRATNKC
modifications: ends and bridges not checked
rNav1.2a; read-out: apparent KD, rNav1.2a, ref Bosmans et al., 2008
  Kd: 25 to 121 nM
[5]
  binding to VSD IV paddle (rNav1.2a/Kv2.1 chimeras): can also bind to the VSD IV paddle
